Source: ChEMBL document CHEMBL4145686, “Discovery of a Potent and Selective Steroidal Glucocorticoid Receptor Antagonist (ORIC-101)” (J Med Chem, 2018)
pIC50: −log10 of the molar value. Active and inactive are the calls of the source. The rule behind the calls is not given here.

How the values were obtained:
[1] = target: T1, Mineralocorticoid receptor (Homo sapiens, UniProt P08235); experiment: Antagonist activity at human MR expressed in CHO-K1 cells assessed as reduction in aldosterone-induced protein interaction between MR and its coactivator SRC at 5 uM incubated for 24 hrs by beta-galactosidase based chemiluminescence assay; format: cell-based; settings: cho-k1, 24 h
T1 sequence (P08235 whole entry): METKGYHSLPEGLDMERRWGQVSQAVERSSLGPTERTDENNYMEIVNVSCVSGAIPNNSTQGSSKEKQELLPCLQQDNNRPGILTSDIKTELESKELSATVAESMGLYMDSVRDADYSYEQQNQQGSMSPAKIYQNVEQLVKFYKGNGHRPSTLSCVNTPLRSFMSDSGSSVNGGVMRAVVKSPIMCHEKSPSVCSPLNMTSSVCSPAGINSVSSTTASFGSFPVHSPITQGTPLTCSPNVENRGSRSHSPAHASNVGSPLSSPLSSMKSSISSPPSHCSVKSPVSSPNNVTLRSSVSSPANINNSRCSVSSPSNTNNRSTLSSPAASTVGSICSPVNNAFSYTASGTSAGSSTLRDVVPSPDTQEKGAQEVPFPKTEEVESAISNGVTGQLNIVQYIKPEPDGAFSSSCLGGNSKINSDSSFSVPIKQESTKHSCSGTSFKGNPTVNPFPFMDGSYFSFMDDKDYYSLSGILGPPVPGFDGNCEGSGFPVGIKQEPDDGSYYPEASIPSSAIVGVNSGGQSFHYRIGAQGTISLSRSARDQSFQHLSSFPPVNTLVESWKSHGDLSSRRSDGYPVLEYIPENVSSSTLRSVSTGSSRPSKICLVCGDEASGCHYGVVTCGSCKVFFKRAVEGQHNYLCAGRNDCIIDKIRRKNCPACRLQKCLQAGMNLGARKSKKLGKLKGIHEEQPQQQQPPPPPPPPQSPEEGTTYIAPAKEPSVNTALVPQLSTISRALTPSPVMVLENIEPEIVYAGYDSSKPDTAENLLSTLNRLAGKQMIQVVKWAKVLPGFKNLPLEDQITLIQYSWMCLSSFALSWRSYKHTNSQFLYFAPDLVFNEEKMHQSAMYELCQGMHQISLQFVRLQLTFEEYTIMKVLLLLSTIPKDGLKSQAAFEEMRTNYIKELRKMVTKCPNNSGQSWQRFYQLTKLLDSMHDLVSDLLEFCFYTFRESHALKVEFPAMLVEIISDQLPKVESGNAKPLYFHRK

[2] = Clearance in mini pig at 0.5 mg/kg, iv; format: ADME, organism-based, Sus scrofa; settings: in vivo
[3] = Cmax in mouse at 5 mg/kg, po; format: ADME, organism-based; design: dose 5 mg/kg, route oral; settings: in vivo
[4] = Volume of distribution at steady state in rat at 0.5 mg/kg, iv; format: ADME, organism-based; settings: in vivo, read-out: Vdss
[5] = Unbound plasma concentration in nude mouse xenografted with human OVCAR5 cells at 25 to 75 mg/kg, po dosed as gavage and measured after 6 hrs; format: ADME, organism-based; settings: in vivo
Procedure, shortened: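 OVCAR5 xenograft mice received dexamethasone 0.5 mg/kg by intraperitoneal injection with or without a single oral gavage dose of the antagonist at 25, 50 or 75 mg/kg. Tumors and plasma collected 6 h later. Tumor FKBP5 mRNA measured by RT-qPCR. Unbound plasma concentration of the antagonist determined, n = 4 mice per group. FKBP5 effects tested by one-way ANOVA with Dunnett's test versus the vehicle group.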

[6] = target: T2, Glucocorticoid receptor (Homo sapiens) (UniProt P04150); experiment: (§1) Antagonist activity at GR in human OVCAR5 assessed as reduction in dexamethasone-induced FKBP5 gene expression incubated for 24 hrs by RT-qPCR method
T2 sequence (whole entry): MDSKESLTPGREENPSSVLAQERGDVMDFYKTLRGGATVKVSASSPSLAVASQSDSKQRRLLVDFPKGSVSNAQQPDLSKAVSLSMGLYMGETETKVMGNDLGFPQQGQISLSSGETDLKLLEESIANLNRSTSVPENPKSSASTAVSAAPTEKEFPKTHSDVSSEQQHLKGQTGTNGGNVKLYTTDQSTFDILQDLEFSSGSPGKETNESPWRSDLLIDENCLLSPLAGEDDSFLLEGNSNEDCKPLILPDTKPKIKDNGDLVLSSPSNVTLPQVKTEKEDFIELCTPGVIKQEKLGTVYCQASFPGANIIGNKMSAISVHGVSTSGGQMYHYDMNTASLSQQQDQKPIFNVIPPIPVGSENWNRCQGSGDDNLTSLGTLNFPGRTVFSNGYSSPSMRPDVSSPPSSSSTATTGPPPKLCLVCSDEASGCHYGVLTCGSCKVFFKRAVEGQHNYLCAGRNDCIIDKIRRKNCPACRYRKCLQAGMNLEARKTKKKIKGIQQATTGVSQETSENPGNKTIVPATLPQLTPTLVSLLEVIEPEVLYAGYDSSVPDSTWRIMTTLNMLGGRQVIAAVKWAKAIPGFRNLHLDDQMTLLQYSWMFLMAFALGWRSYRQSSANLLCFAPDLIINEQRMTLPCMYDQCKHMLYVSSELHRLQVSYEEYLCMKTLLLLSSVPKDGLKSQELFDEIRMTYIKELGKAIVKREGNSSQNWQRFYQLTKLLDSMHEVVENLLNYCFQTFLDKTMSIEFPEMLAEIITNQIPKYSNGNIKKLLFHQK

Glucocorticoid receptor = target: T3, Glucocorticoid receptor (Homo sapiens, UniProt P04150); experiment: as §1
T3 sequence (P04150 whole entry): T2 sequence (whole entry)

[7] = AUC in mini pig at 10 mg/kg, po; format: ADME, organism-based, Sus scrofa; settings: in vivo
OVCAR-5 = experiment: Antitumor activity against human OVCAR5 cells xenografted in chronic cortisol treated nude mouse assessed as reduction in tumor volume at 75 mg/kg, po BID dosed via gavage; format: functional, organism-based
Procedure, shortened: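 Cortisol given in drinking water at 100 mg/L before tumor implantation and throughout the study. Mice bearing established OVCAR5 xenografts, n = 10 per group. Gemcitabine 100 mg/kg and carboplatin 60 mg/kg given every 3 days for 4 doses. Antagonist given at 75 mg/kg twice daily by oral gavage for the whole study. Tumor volume tracked, mean ± SEM, with significance assessed on day 21.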

CC(C)N(C)c1ccc([C@H]2C[C@@]3(C)[C@@H](CC[C@@]3(O)C#CC(C)(C)C)[C@@H]3CCC4=CC(=O)CC[C@@H]4[C@H]32)cc1
inhibition (INH) [1]: Not Active
clearance [2]: 18.3 mL/min/kg
Cmax [3]: 274 ng/mL
Vd [4]: 4.6 L/kg
Cp(f) [5]: 20 to 120 nM
inhibition [6]: Dose-dependent effect
pIC50 (Glucocorticoid receptor): 7.76
AUC [7]: 1720 ng·h/mL
TGI (OVCAR-5): inactive
